Tests used:
[1] = system: MHCC97-H cells; experiment: MTT cell-survival examination; type: cell-based; conditions: compound 4 at 0.03 μmol/L (30 nmol/L)
Outline: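 MHCC97-H seeded at 5 × 10^3 cells/well in DMEM + 10% FBS, 37°C, 5% CO2, 24 h. MTT read at OD 490 nm; inhibition = (control − treated)/control × 100%; IC50 calculated from inhibitory rates.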

[2] = system: phospho-ERK; experiment: Western blot, phosphorylation of ERK; type: cell-based, human; conditions: MHCC97-H cells, 1 μmol/L
Outline: (§1)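 MHCC97-H cells (5 × 10^6 per 75T flask) pretreated 12 h with solvent, test compound or reference pathway inhibitors, each at 1 μmol/L, then incubated 24 h. RIPA lysates quantified by BCA; 40 μg protein run on 10–12% SDS-PAGE. Blocking in 5% skim milk/TBS-0.1% Tween-20; rabbit primary antibodies (1:1000, 4°C) against phospho-p70S6K Thr389, phospho-AKT Ser473/Thr308, phospho-ERK and total proteins; β-actin loading control.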

[3] = system: phospho-AKT; experiment: Western blot, phosphorylation of AKT; type: cell-based, human; conditions: MHCC97-H cells; for phosphorylation of AKT (Western blot): 1 μmol/L
Outline: as §1

[4] = system: MHCC97-H cells' subcutaneous tumor; experiment: Nude mice subcutaneous tumor model; type: in vivo; conditions: oral; for Tumor Volumes IC50 Values, Solvent control / Tumor Weights IC50 Values, Solvent control / Tumor Volumes IC50 Values, Compound 4 / Tumor Weights IC50 Values, Compound 4: every 2 days, 30 days; for Tumor Volumes IC50 Values, Solvent control / Tumor Weights IC50 Values, Solvent control: agent alone; for Tumor Volumes IC50 Values, Compound 4 / Tumor Weights IC50 Values, Compound 4: agent combined with compound 4 (1 mg/kg)
Outline: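 MHCC97-H cells injected subcutaneously into 4–5-week-old nude mice. Dosing started 4–5 days later as oral liquids formulated with PEG and Tween 80, given orally every 2 days (15 doses over 30 days). Test compound at 1 mg/kg; sorafenib at 0.5 or 2 mg/kg. Tumours then excised. Volume = length × width²/2; weight measured on a balance. Inhibitory rates calculated from volume and weight.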

[5] = system: phospho-p70S6K (Thr389); experiment: Western blot, phosphorylation of P70S6K1; type: cell-based, human; conditions: MHCC97-H cells; for phosphorylation of P70S6K1 (Western blot): 1 μmol/L
[6] = system: advanced HCC patients; experiment: Clinical outcome of sorafenib treatment by mTOR mRNA expression; type: in vivo, human; conditions: sorafenib-treated advanced HCC patients
[7] = stated in introduction, no reference given; cited from earlier work

## CC(C)(C)OC(=O)Nc1ccc(-c2nc(N3CCOCC3)c3ncn(CCC4OCCO4)c3n2)cc1 [Compound 4, tert-butyl (4-(9-(2-(1,3-dioxolan-2-yl)ethyl)-6-morpholino-9H-purin-2-yl)phenyl)carbamate]
[1]
  cytotoxicity on MHCC97-H cells: no obvious cytotoxicity
[2]
  ERK phosphorylation (Western blot): did not show a significant inhibitory effect
[3]
  inhibitory activity on mTORC2 (phospho-AKT SER473, Western blot): weaker than that on mTORC1
  phosphorylation of AKT (Western blot): did not affect PI3K or AKT
[4]; compound 4 alone at 1 mg/kg
  MHCC97-H cells' subcutaneous growth: without significantly affecting
[4]; compound 4 at 1 mg/kg
  activation of mTOR in vivo: significantly inhibited the activation of mTOR
[5]
  inhibitory activity on mTORC1 (phospho-p70S6K1, Western blot): definite inhibitory effect
  phosphorylation of P70S6K1 (Western blot): only inhibited the phosphorylation of P70S6K1
[5]; compound 4 at 0.03 μmol/L (30 nmol/L)
  inhibition of activation of mTOR kinase (phosphorylation of P70S6K1) in cells: significantly inhibited the activation of mTOR

## O=c1cc(N2CCOCC2)oc2c(-c3ccccc3)cccc12 [LY294002]
[3]
  phosphorylation of AKT (Western blot): significantly inhibited
[5]
  phosphorylation of P70S6K1 (Western blot): significantly inhibited

## COc1cc2nccc(Oc3ccc(NC(=O)NC4CC4)c(Cl)c3)c2cc1C(N)=O [Lenvatinib]
[4]
  Tumor Volumes IC50 Values, Solvent control: 0.70 ± 0.25 mg/kg
  Tumor Weights IC50 Values, Solvent control: 0.78 ± 0.58 mg/kg
  Tumor Volumes IC50 Values, Compound 4: 0.10 ± 0.05 mg/kg
  Tumor Weights IC50 Values, Compound 4: 0.10 ± 0.01 mg/kg

## N#CC1(c2ccc(NC(=O)c3cccnc3NCc3ccncc3)cc2)CCCC1 [Apatinib]
[4]
  Tumor Volumes IC50 Values, Solvent control: 1.95 ± 0.55 mg/kg
  Tumor Weights IC50 Values, Solvent control: 1.65 ± 0.09 mg/kg
  Tumor Volumes IC50 Values, Compound 4: 0.53 ± 0.20 mg/kg
  Tumor Weights IC50 Values, Compound 4: 0.59 ± 0.07 mg/kg

## CNC(=O)c1cc(Oc2ccc(NC(=O)Nc3ccc(Cl)c(C(F)(F)F)c3)cc2)ccn1 [Sorafenib]
[6]; mTOR mRNA High (n = 40)
  OS (overall survival), median: 10.0 M
  TTP (time to progress), median: 8.0 M
[6]; mTOR mRNA Low (n = 12)
  OS (overall survival), median: 16.0 M
  TTP (time to progress), median: 12.0 M
[4]
  Tumor Volumes IC50 Values, Solvent control: 1.30 ± 0.48 mg/kg
  Tumor Weights IC50 Values, Solvent control: 1.57 ± 0.41 mg/kg
  Tumor Volumes IC50 Values, Compound 4: 0.17 ± 0.03 mg/kg
  Tumor Weights IC50 Values, Compound 4: 0.15 ± 0.04 mg/kg

## COc1cc2c(Oc3ccc4[nH]c(C)cc4c3F)ccnc2cc1OCC1(N)CC1 [Anlotinib]
[4]
  Tumor Volumes IC50 Values, Solvent control: 1.70 ± 0.54 mg/kg
  Tumor Weights IC50 Values, Solvent control: 1.60 ± 0.71 mg/kg
  Tumor Volumes IC50 Values, Compound 4: 0.44 ± 0.23 mg/kg
  Tumor Weights IC50 Values, Compound 4: 0.42 ± 0.07 mg/kg

## CNC(=O)c1cc(Oc2ccc(NC(=O)Nc3ccc(Cl)c(C(F)(F)F)c3)c(F)c2)ccn1 [Regorafenib]
[4]
  Tumor Volumes IC50 Values, Solvent control: 0.92 ± 0.48 mg/kg
  Tumor Weights IC50 Values, Solvent control: 1.22 ± 0.72 mg/kg
  Tumor Volumes IC50 Values, Compound 4: 0.43 ± 0.10 mg/kg
  Tumor Weights IC50 Values, Compound 4: 0.55 ± 0.10 mg/kg

## CO[C@H]1C[C@@H]2CC[C@@H](C)[C@@](O)(O2)C(=O)C(=O)N2CCCC[C@H]2C(=O)O[C@H]([C@H](C)C[C@@H]2CC[C@@H](O)[C@H](OC)C2)CC(=O)[C@H](C)/C=C(\C)[C@@H](O)[C@@H](OC)C(=O)[C@H](C)C[C@H](C)/C=C/C=C/C=C/1C [rapamycin]
[7]
  logP: > 6

## C[C@@H]1CCN(C(=O)CC#N)C[C@@H]1N(C)c1ncnc2[nH]ccc12 [CP690550]
[2]
  ERK phosphorylation (Western blot): does not affect
[3]
  phosphorylation of AKT (Western blot): does not affect
[5]
  phosphorylation of P70S6K1 (Western blot): does not affect

## CO[C@H]1C[C@@H]2CC[C@@H](C)[C@@](O)(O2)C(=O)C(=O)N2CCCC[C@H]2C(=O)O[C@H]([C@H](C)C[C@@H]2CC[C@@H](OCCO)[C@H](OC)C2)CC(=O)[C@H](C)/C=C(\C)[C@@H](O)[C@@H](OC)C(=O)[C@H](C)C[C@H](C)/C=C/C=C/C=C/1C [everolimus]
[7]
  logP: > 6

## CC(C)(C)c1nc(-c2cccc(NS(=O)(=O)c3c(F)cccc3F)c2F)c(-c2ccnc(N)n2)s1 [GSK2118436]
[2]
  ERK phosphorylation (Western blot): significantly inhibited ERK phosphorylation
